From ChEMBL document CHEMBL3286372, “Design, synthesis and structure-activity relationship of novel semi-synthetic flavonoids as antiproliferative agents” (2014)

Columns and labels:
Format in all cases: functional
[1] = test system: NCI-H522; assay: Growth inhibition of human NCI-H522 cells at 10 uM after 48 hrs by sulforhodamine B assay relative to control; details: NCI-H522, 48 h, read-out: GI
Procedure, shortened: (§1)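 NCI-60 primary screen at a single 10 µM dose. Continuous 48 h exposure, with growth or viability estimated by sulforhodamine B protein staining. Reported as percent growth inhibition of treated cells relative to untreated growth.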

[2] = test system: MCF7; assay: Growth inhibition of human MCF7 cells at 10 uM after 48 hrs by sulforhodamine B assay relative to control; details: MCF7, 48 h, read-out: GI
Procedure, shortened: (§2)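 NCI-60 primary screen at a single dose of 10 µM with 48 h continuous exposure. Growth or viability read by sulforhodamine B protein staining and expressed as percent growth inhibition versus untreated cells.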

[3] = test system: RPMI-8226; assay: Growth inhibition of human RPMI8226 cells at 10 uM after 48 hrs by sulforhodamine B assay relative to control; details: RPMI-8226, 48 h, read-out: GI; procedure, shortened: as §1
[4] = Growth inhibition of human NCI-ADR-RES cells at 10 uM after 48 hrs by sulforhodamine B assay relative to control; details: read-out: GI; procedure, shortened: as §1
[5] = Growth inhibition of human HCT15 cells at 10 uM after 48 hrs by sulforhodamine B assay relative to control; details: HCT-15, 48 h, read-out: GI; procedure, shortened: as §2
[6] = Growth inhibition of human SF539 cells at 10 uM after 48 hrs by sulforhodamine B assay relative to control; details: SF-539, 48 h, read-out: GI; procedure, shortened: as §1
[7] = Growth inhibition of human LOXIMVI cells at 10 uM after 48 hrs by sulforhodamine B assay relative to control; details: LOX IMVI, read-out: GI; procedure, shortened: as §2
[8] = test system: SR; assay: Growth inhibition of human SR cells at 10 uM after 48 hrs by sulforhodamine B assay relative to control; details: read-out: GI; procedure, shortened: as §1
[9] = test system: MDA-MB-468; assay: Growth inhibition of human MDA-MB-468 cells at 10 uM after 48 hrs by sulforhodamine B assay relative to control; details: MDA-MB-468, 48 h, read-out: GI; procedure, shortened: as §1
[10] = test system: U-251; assay: Growth inhibition of human U251 cells at 10 uM after 48 hrs by sulforhodamine B assay relative to control; details: U-251, 48 h, read-out: GI
Procedure, shortened: (§3)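 NCI-60 primary single-dose screen at 10 µM with continuous 48 h exposure. Cell viability/growth read by sulforhodamine B protein staining. Reported as percent growth inhibition relative to untreated cells.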

[11] = test system: NCI-H460; assay: Growth inhibition of human NCI-H460 cells at 10 uM after 48 hrs by sulforhodamine B assay relative to control; details: NCI-H460, 48 h, read-out: GI; procedure, shortened: as §1
[12] = test system: PC-3; assay: Growth inhibition of human PC3 cells at 10 uM after 48 hrs by sulforhodamine B assay relative to control; details: PC-3, 48 h, read-out: GI; procedure, shortened: as §1
[13] = test system: SW-620; assay: Growth inhibition of human SW620 cells at 10 uM after 48 hrs by sulforhodamine B assay relative to control; details: SW-620, 48 h, read-out: GI; procedure, shortened: as §1
[14] = test system: HCT-116; assay: Growth inhibition of human HCT116 cells at 10 uM after 48 hrs by sulforhodamine B assay relative to control; details: HCT-116, 48 h, read-out: GI; procedure, shortened: as §2
[15] = test system: MDA-MB-435; assay: Growth inhibition of human MDA-MB-435 cells at 10 uM after 48 hrs by sulforhodamine B assay relative to control; details: MDA-MB-435, 48 h, read-out: GI; procedure, shortened: as §2
[16] = Growth inhibition of human MOLT4 cells at 10 uM after 48 hrs by sulforhodamine B assay relative to control; details: MOLT-4, 48 h, read-out: GI; procedure, shortened: as §1
[17] = test system: SK-MEL-5; assay: Growth inhibition of human SK-MEL-5 cells at 10 uM after 48 hrs by sulforhodamine B assay relative to control; details: SK-MEL-5, 48 h, read-out: GI; procedure, shortened: as §1
[18] = test system: TK-10; assay: Growth inhibition of human TK10 cells at 10 uM after 48 hrs by sulforhodamine B assay relative to control; details: TK-10, 48 h, read-out: GI; procedure, shortened: as §3
[19] = test system: HL-60(TB); assay: Growth inhibition of human HL-60(TB) cells at 10 uM after 48 hrs by sulforhodamine B assay relative to control; details: HL-60, 48 h, read-out: GI
Procedure, shortened: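 Single-dose primary screen at 10 µM across the NCI 60 panel, 48 h continuous exposure. Growth estimated by sulforhodamine B protein staining and reported as percentage growth inhibition relative to untreated control.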

[20] = Growth inhibition of human OVCAR3 cells at 10 uM after 48 hrs by sulforhodamine B assay relative to control; details: OVCAR-3, 48 h, read-out: GI; procedure, shortened: as §1
[21] = test system: CCRF-CEM; assay: Growth inhibition of human CCRF-CEM cells at 10 uM after 48 hrs by sulforhodamine B assay relative to control; details: read-out: GI; procedure, shortened: as §2
[22] = test system: HT-29; assay: Growth inhibition of human HT-29 cells at 10 uM after 48 hrs by sulforhodamine B assay relative to control; details: HT-29, 48 h, read-out: GI; procedure, shortened: as §2
[23] = Growth inhibition of human BT549 cells at 10 uM after 48 hrs by sulforhodamine B assay relative to control; details: BT-549, 48 h, read-out: GI; procedure, shortened: as §2
[24] = Growth inhibition of human SF295 cells at 10 uM after 48 hrs by sulforhodamine B assay relative to control; details: SF-295, 48 h, read-out: GI; procedure, shortened: as §1
[25] = test system: SK-MEL-2; assay: Growth inhibition of human SK-MEL-2 cells at 10 uM after 48 hrs by sulforhodamine B assay relative to control; details: SK-MEL-2, 48 h, read-out: GI; procedure, shortened: as §1
[26] = test system: NCI-H23; assay: Growth inhibition of human NCI-H23 cells at 10 uM after 48 hrs by sulforhodamine B assay relative to control; details: NCI-H23, 48 h, read-out: GI; procedure, shortened: as §1
[27] = test system: CAKI-1; assay: Growth inhibition of human CAKI-1 cells at 10 uM after 48 hrs by sulforhodamine B assay relative to control; details: CAKI-1, 48 h, read-out: GI; procedure, shortened: as §2
[28] = Growth inhibition of human RXF393 cells at 10 uM after 48 hrs by sulforhodamine B assay relative to control; details: RXF 393, 48 h, read-out: GI; procedure, shortened: as §1
[29] = Growth inhibition of human OVCAR8 cells at 10 uM after 48 hrs by sulforhodamine B assay relative to control; details: OVCAR-8, 48 h, read-out: GI; procedure, shortened: as §1
[30] = Growth inhibition of human HOP92 cells at 10 uM after 48 hrs by sulforhodamine B assay relative to control; details: HOP-92, 48 h, read-out: GI; procedure, shortened: as §2
[31] = test system: Malme-3M; assay: Growth inhibition of human MALME-3M cells at 10 uM after 48 hrs by sulforhodamine B assay relative to control; details: read-out: GI; procedure, shortened: as §2
[32] = Growth inhibition of human UACC257 cells at 10 uM after 48 hrs by sulforhodamine B assay relative to control; details: UACC-257, 48 h, read-out: GI; procedure, shortened: as §3
[33] = test system: T47D; assay: Growth inhibition of human T47D cells at 10 uM after 48 hrs by sulforhodamine B assay relative to control; details: read-out: GI; procedure, shortened: as §1
[34] = Growth inhibition of human OVCAR4 cells at 10 uM after 48 hrs by sulforhodamine B assay relative to control; details: OVCAR-4, 48 h, read-out: GI; procedure, shortened: as §1
[35] = Growth inhibition of human UO31 cells at 10 uM after 48 hrs by sulforhodamine B assay relative to control; details: UO-31, 48 h, read-out: GI; procedure, shortened: as §3
[36] = test system: 786-0; assay: Growth inhibition of human 786-0 cells at 10 uM after 48 hrs by sulforhodamine B assay relative to control; details: 786-0, 48 h, read-out: GI; procedure, shortened: as §2
[37] = test system: IGROV-1; assay: Growth inhibition of human IGROV1 cells at 10 uM after 48 hrs by sulforhodamine B assay relative to control; details: IGROV-1, 48 h, read-out: GI; procedure, shortened: as §2
[38] = test system: K562; assay: Growth inhibition of human K562 cells at 10 uM after 48 hrs by sulforhodamine B assay relative to control; details: K562, 48 h, read-out: GI; procedure, shortened: as §2

Compound | inhibition of growth at 10 µM [1] | inhibition of growth at 10 µM [2] | inhibition of growth at 10 µM [3] | inhibition of growth at 10 µM [4] | inhibition of growth at 10 µM [7] | inhibition of growth at 10 µM [8] | inhibition of growth at 10 µM [9] | inhibition of growth at 10 µM [10] | inhibition of growth at 10 µM [12] | inhibition of growth at 10 µM [13] | inhibition of growth at 10 µM [14] | inhibition of growth at 10 µM [15] | inhibition of growth at 10 µM [16] | inhibition of growth at 10 µM [19] | inhibition of growth at 10 µM [20] | inhibition of growth at 10 µM [21] | inhibition of growth at 10 µM [24] | inhibition of growth at 10 µM [25] | inhibition of growth at 10 µM [27] | inhibition of growth at 10 µM [33] | further results
COc1c2c(c(Br)c3occc13)O/C(=C\c1ccccc1)C2=O | 62% | 84% | 94% | 79% | 65% | 79% | 93% | 73% | 66% | 60% | 77% | 74% | 85% | 64% | 86% | 79% | 65% | 88% | 87% |  | inhibition of growth at 10 µM [5]: 60%; inhibition of growth at 10 µM [6]: 75%; inhibition of growth at 10 µM [11]: 83%; inhibition of growth at 10 µM [17]: 67%; inhibition of growth at 10 µM [18]: 61%; inhibition of growth at 10 µM [22]: 72%; inhibition of growth at 10 µM [23]: 66%; inhibition of growth at 10 µM [26]: 78%; inhibition of growth at 10 µM [28]: 93%; inhibition of growth at 10 µM [29]: 70%
C=CCOc1cc2oc(-c3ccc(OC)cc3)cc(=O)c2c(OC)c1C=O |  |  |  |  |  |  |  |  |  |  |  |  |  |  |  |  |  |  |  |  | inhibition of growth at 10 µM [30]: 66%
COc1c2c(c(Br)c3occc13)O/C(=C\c1ccc(Cl)cc1)C2=O | 64% | 79% | 91% | 61% | 65% | 82% | 80% | 62% | 69% | 63% | 83% | 82% | 85% | 74% | 67% | 79% | 67% | 84% | 80% | 60% | inhibition of growth at 10 µM [31]: 65%; inhibition of growth at 10 µM [32]: 61%; inhibition of growth at 10 µM [22]: 63%; inhibition of growth at 10 µM [28]: 78%
COc1ccc(/C=C2\Oc3c(c(OC)c4ccoc4c3Br)C2=O)cc1 |  | 60% | 71% |  |  | 60% |  |  |  |  | 62% |  | 67% |  |  |  |  |  | 61% |  | inhibition of growth at 10 µM [6]: 60%
COc1ccc(/C=C/c2oc3c(OC)c4occc4c(OC)c3c(=O)c2CN2CCOCC2)cc1 |  |  | 61% |  |  |  |  |  |  |  |  |  | 66% |  |  | 87% |  |  |  |  | inhibition of growth at 10 µM [17]: 84%
COc1ccc(/C=C/c2cc(=O)c3c(OC)c4ccoc4c(Br)c3o2)cc1 | 62% |  |  |  |  |  |  |  |  |  |  |  |  |  |  |  |  |  |  |  | 
COc1c2ccoc2c(Br)c2oc(-c3ccc(Cl)cc3)cc(=O)c12 |  |  |  |  |  |  |  |  |  |  |  |  |  |  |  |  |  |  |  |  | inhibition of growth at 10 µM [34]: 72%
COc1c(C(=O)/C=C/c2ccc(Cl)cc2)c(O)cc2occc12 |  | 64% | 66% |  |  | 63% |  |  |  |  |  |  |  |  |  | 60% |  |  |  | 67% | 
COc1ccc(-c2cc(=O)c3c(OC)c4ccoc4cc3o2)cc1 |  |  |  |  |  |  |  | 62% |  |  |  |  |  |  |  |  | 60% |  |  |  | inhibition of growth at 10 µM [35]: 62%
C=CCOc1cc2oc(-c3ccc(Cl)cc3)cc(=O)c2c(OC)c1C=O | 93% | 85% | 96% | 78% | 99% |  | 91% | 68% | 76% | 69% | 89% | 73% |  | 75% | 81% |  |  | 75% |  | 72% | inhibition of growth at 10 µM [36]: 65%; inhibition of growth at 10 µM [37]: 62%; inhibition of growth at 10 µM [11]: 61%; inhibition of growth at 10 µM [30]: 97%; inhibition of growth at 10 µM [18]: 73%; inhibition of growth at 10 µM [38]: 76%; inhibition of growth at 10 µM [26]: 61%; inhibition of growth at 10 µM [35]: 74%; inhibition of growth at 10 µM [29]: 66%
